Results as given in PMC4878416 (Diabetes, 2016).
pIC50: −log10 of the molar value.

Columns and labels:
human β-cells = assay: EdU incorporation proliferation assay in dissociated human islet cells; format: cell-based
In short: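 Human islets dissociated in Accutase (5,000 IEQ/mL, 37°C, 20 min), resuspended in CMRL complete medium and seeded at ~30,000 (96-well) or ~15,000 (384-well) cells per well. EdU was present throughout the 6-day treatment, including FK506 cotreatment. Cells were fixed (3% PFA), permeabilised (0.2% Triton X-100) and stained for C-peptide and DAPI. EdU+ β-cells were scored by automated imaging and manually; 4 wells, 9 fields each; mean ± SD; two-tailed t test vs DMSO.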

DYRK4 = molecular target: T1, DYRK4 (Homo sapiens, UniProt Q9NR20); assay: Human kinome profiling, DYRK4; format: biochemical
T1 sequence (Q9NR20 1-520): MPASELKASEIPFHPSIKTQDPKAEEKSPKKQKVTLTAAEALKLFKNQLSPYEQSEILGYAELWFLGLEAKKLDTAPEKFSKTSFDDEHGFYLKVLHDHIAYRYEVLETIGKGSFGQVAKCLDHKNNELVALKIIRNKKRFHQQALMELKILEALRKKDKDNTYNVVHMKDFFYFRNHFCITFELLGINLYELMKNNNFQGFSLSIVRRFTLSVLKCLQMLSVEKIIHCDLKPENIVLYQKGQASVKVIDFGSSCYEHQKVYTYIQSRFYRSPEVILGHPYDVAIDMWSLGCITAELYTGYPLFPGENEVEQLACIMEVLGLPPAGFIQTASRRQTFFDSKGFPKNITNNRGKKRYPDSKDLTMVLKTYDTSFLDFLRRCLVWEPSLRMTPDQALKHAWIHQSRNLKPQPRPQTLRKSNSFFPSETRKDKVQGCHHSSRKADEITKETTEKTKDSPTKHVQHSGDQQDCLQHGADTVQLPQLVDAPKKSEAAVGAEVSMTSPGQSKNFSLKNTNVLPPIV
In short: (§1)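 Human kinases profiled by commercial providers under their standard protocols; ATP within 15 μmol/L of the apparent KM for each enzyme.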

CLK4 = CLK4 (Homo sapiens, UniProt Q9HAZ1); assay: Human kinome profiling, CLK4; format: biochemical
Chain of CLK4 (Q9HAZ1 whole entry): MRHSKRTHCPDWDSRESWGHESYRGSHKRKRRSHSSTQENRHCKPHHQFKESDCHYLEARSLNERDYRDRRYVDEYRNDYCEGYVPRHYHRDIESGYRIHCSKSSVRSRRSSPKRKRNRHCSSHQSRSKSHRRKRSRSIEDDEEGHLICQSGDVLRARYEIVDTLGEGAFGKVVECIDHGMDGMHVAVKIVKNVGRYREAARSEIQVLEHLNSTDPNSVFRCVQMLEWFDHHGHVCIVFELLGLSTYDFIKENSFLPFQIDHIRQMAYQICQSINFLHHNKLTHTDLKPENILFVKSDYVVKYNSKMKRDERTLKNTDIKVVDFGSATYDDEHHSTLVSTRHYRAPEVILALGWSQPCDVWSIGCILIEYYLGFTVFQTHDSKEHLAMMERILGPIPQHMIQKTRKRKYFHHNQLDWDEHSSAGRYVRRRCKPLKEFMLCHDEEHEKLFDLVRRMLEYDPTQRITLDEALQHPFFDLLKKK
In short: as §1

[1] = tested on: endogenous NSG pancreatic islets β-cells; assay: β-cell proliferation in endogenous pancreatic islets of NSG mice; format: in vivo, mouse; conditions: 0.25 mg/kg/BW i.p. twice a week for 3 weeks, vs nontreated or sham-operated mice
In short: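 Pancreata came from human islet-grafted NSG mice dosed i.p. with test compound (0.25 mg/kg, 50% DMSO) or vehicle twice weekly for 3 weeks. Mice then received BrdU 100 mg/kg i.p. for 3 days and were killed 6 h after the final injection. Sections were stained for insulin, BrdU and DAPI, and BrdU+ β-cells were quantified; n = 4; mean ± SEM; unpaired t test.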

[2] = tested on: liver, adipose, muscle and kidney tissue; assay: Proliferation; format: in vivo, mouse; conditions: 3-week treatment, 0.25 mg/kg/BW i.p.
In short: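 Male NSG mice (8–10 weeks old) carried human islet kidney-capsule grafts. From 1 week post-graft they received test compound i.p. at 0.25 mg/kg in 50% DMSO or vehicle, twice weekly for 3 weeks. BrdU was then given at 100 mg/kg i.p. for 3 days, and mice were killed 6 h after the last dose. BrdU+ nuclei were counted in liver and muscle (≥3,000 cells) and in visceral/subcutaneous adipose (1,000–2,000 cells).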

primary rat neurons = assay: Proliferation of primary rat neurons in culture; format: cell-based

remaining activity DYRK4 (DYRK4; 100 nmol/L): < 10%
pIC50 (DYRK4; read-out: IC50 DYRK4, ATP within 15 μmol/L of apparent KM): 6.89
remaining activity CLK4 (CLK4; 100 nmol/L): < 10%
pIC50 (CLK4; read-out: IC50 CLK4, ATP within 15 μmol/L of apparent KM): 7.85
Compound: Nc1ncnc2c1c(I)cn2[C@@H]1O[C@H](CO)[C@@H](O)[C@H]1O [5-IT, 5-iodotubercidin]
increase in β-cell proliferation in pair-matched islets (human β-cells; 6-day treatment, islets pair-matched to the WS-3 test): 20 fold
concentration of maximal effect on β-cell proliferation (human β-cells; 6 days of treatment): 1 µmol/L
increase in β-cell proliferation (EdU incorporation) (human β-cells; 6 days of treatment, dissociated human islet cells, maximal effect): 10- to 12 fold
increase in BrdU+ β-cells in endogenous NSG pancreatic islets [1]: ~2.5 fold
proliferation in liver, adipose, muscle and kidney tissue, treated vs control [2]: no significant differences
effect on primary rat neurons in culture (primary rat neurons): no effect
